Where a name gives a salt, the structure may show the parent alone. Numbered stars: 1 amine (or outer) side, 2 acyl side, 3 side chain; on linkers, the order of the positions; unused ones are H or OH. Bridge positions count the residues as written; N and C are the ends. Square brackets hold non-standard residues; d marks the D form. Peptide text beside a SMILES is read from it. I, II: the chains in the order shown. Actinocin(9to1) = Cc1c2oc3c(C)ccc(C(=O)[*:1])c3nc-2c(C(=O)[*:2])c(N)c1=O; NMeV = CN[C@H](C(=O)O)C(C)C; Sar = CNCC(=O)O
Columns and labels:
[1] = CC50 / cell viability by NucGreen staining, MRC5 cells; format: cell-based, Human; details: human
[2] = system: CMV AD169IE2-YFP; assay: in vitro; format: cell-based, Human cytomegalovirus; details: MRC5 cells; for Selective Ratio (CC50/EC50) / selectivity ratio: AD169IE2-YFP; for selectivity ratio: human, Selective Ratio (CC50/EC50)
[3] = system: CMV AD169IE2-YFP; assay: High-content screen, IE2-YFP nuclear fluorescence in infected MRC5 cells; format: cell-based, Human cytomegalovirus; details: for activity at 5.6 µM: Human betaherpesvirus 5, MRC5, 16 h, read-out: YFP Intensity (%); for reduction of YFP intensity: primary screen, screening dose (5μM printed elsewhere in the source)
[4] = system: CMV AD169; assay: Immunoblot of viral early protein US11 in infected MRC5 cells; format: cell-based, Human cytomegalovirus; details: MRC5, AD169-WT MOI 3, 20 hpi; for US11 protein level in infected cells: 50 or 500nM of respective compound
Outline: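 MRC5 cells were pretreated 1 h at 37 °C with test compound or 0.1% DMSO, infected with wild-type AD169 (MOI 3), then washed once with DMEM before analysis.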

[5] = system: CMV; assay: Addition of compound after infection; format: cell-based, Human cytomegalovirus; details: added up to 4hpi, data not shown
[6] = system: MRC5 cells; assay: CC50 / cell viability by NucGreen staining, MRC5 cells; format: cell-based, Human; details: MRC5 cells, 0-5μM, 19 hours, NucGreen
[7] = system: CMV AD169IE2-YFP; format: cell-based, Human cytomegalovirus; details: MRC5, MOI 0.5, compound present until 24 hpi
[8] = Cell viability by NucGreen staining, ARPE-19 cells; format: cell-based; details: human
Outline: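 ARPE-19 cells, 10,000/well in 96-well plates, were exposed next day to test compound in DMEM, in sextuplicate. After 19 h, NucGreen dead-cell stain went into three of six wells per condition for 10 min at RT. Total cells were counted by fixing with 4% paraformaldehyde and adding NucGreen for 10 min. Signal was read on a fluorescent plate reader, and % viability was taken from NucGreen-positive counts of treated versus total cells.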

[9] = system: CMV AD169IE2-YFP; assay: Multi-cycle infection study, YFP+ cells under long-term convallatoxin treatment; format: cell-based, Human cytomegalovirus
Outline: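 MRC5 cells, 10,000/well in 96-well plates, received DMEM with test compound (0, 5, 10 or 50 nM) in sextuplicate. In one plate this was followed immediately by AD169 IE2-YFP infection (MOI 0.5) or medium alone. In the other, cells were infected (MOI 0.5) or mock-infected for 36 h before compound-containing medium was added. IE2-YFP-positive cells were read on a fluorescent plate reader up to 168 hpi.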

[10] = system: CMV TB40/EFLAG-YFP; assay: EC50 of convallatoxin, clinical strain reporter virus in ARPE-19 cells; format: cell-based, Human cytomegalovirus; details: Human betaherpesvirus 5, ARPE-19
Outline: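 ARPE-19 cells, 10,000/well in 96-well plates, got DMEM with test compound (0-10 nM) the next day, in sextuplicate. They were then infected with TB40/E FLAG-YFP (US28 replaced by FLAG-YFP; MOI 20). YFP+ cells were counted at 120 hpi on an Acumen eX3 cytometer, with positive meaning above 2 SD of background. % infection was set against DMSO-treated cells; EC50 came from a three-parameter log(inhibitor)-response fit of mean values.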

[11] = system: MRC5 cells; assay: Cell viability under prolonged treatment, uninfected MRC5 fibroblasts, NucGreen; format: cell-based, Human; details: 5nM, throughout the timecourse (up to 168 hours)
Outline: (§1)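 Uninfected MRC5 fibroblasts, 10,000/well in 96-well plates, were kept in DMEM with test compound (0, 5, 10 or 50 nM) in sextuplicate for up to 168 h. NucGreen dead-cell staining was read on a fluorescent plate reader. Percent viability used the total cell number of DMSO-treated wells as 100%, plotted at 72, 120 and 168 hpi.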

[12] = as above; format: cell-based, Human; details: human, uninfected MRC5 fibroblasts
Outline: as §1

## CC(=O)O[C@@H]1C[C@@]2(C)[C@H](c3ccoc3)C[C@H]3O[C@]32[C@]2(C)C(=O)C(O)=C3C(C)(C)C(=O)C=C[C@]3(C)[C@@H]12 [Anthothecol]
[1]
  CC50 at 19 h: 700 nM
[2]
  Selective Ratio (CC50/EC50): 0.4
[2]; listed as anthothecol
  Selective Ratio (CC50/EC50): < 30
[3]
  activity at 5.6 µM: 27.5 ± 0.55%

## COc1ccc2c(c1OC)C(=O)O[C@@H]2[C@H]1c2c(cc3c(c2OC)OCO3)CCN1C [Noscapine]
[3]
  activity at 5.6 µM: 106%

## C[C@@H]1C[C@@H]([C@H](O)CC2CC(=O)NC(=O)C2)C(=O)[C@@H](C)C1 [Cycloheximide]
[3]
  activity at 5.6 µM: 11.2 ± 1.8%

## CC[C@H]1CN2CCc3cc(OC)c(OC)cc3[C@@H]2C[C@@H]1C[C@H]1NCCc2cc(OC)c(OC)cc21 [emetine]
[3]
  reduction of YFP intensity: 41%

## CC[C@]1(O)C[C@H]2CN(CCc3c([nH]c4ccccc34)[C@@](C(=O)OC)(c3cc4c(cc3OC)N(C=O)[C@H]3[C@@](O)(C(=O)OC)[C@H](OC(C)=O)[C@]5(CC)C=CCN6CC[C@]43[C@@H]65)C2)C1 [Vincristine sulfate]
[1]
  CC50 at 19 h: 40 nM
[2]
  Selective Ratio (CC50/EC50): 3.4
[3]
  activity at 5.6 µM: 26.6 ± 0.53%

## COc1cc2c(c(OC)c1OC)-c1ccc(OC)c(=O)cc1[C@@H](NC(C)=O)CC2 [Colchicine]
[4]
  US11 protein level in infected cells: lower levels of US11
[1]
  CC50 at 19 h: > 5000 nM
[3]
  activity at 5.6 µM: 17.3 ± 0.34%
[5]
  effect on infection when added after infection: reduced infection

## CO[C@H]1[C@H](O)[C@H](O[C@H]2CC[C@@]3(C=O)[C@H](CC[C@@H]4[C@@H]3CC[C@]3(C)[C@@H](C5=CC(=O)OC5)CC[C@]43O)C2)O[C@@H](C)[C@@H]1O [peruvoside]
[3]
  reduction of YFP intensity: ≤ 70%

## CN(C)C(=S)SSC(=S)N(C)C [Thiram]
[1]; MRC5 cells
  CC50 at 19 h: 2200 nM
[2]
  Selective Ratio (CC50/EC50): <0.4
[2]; listed as thiram
  Selective Ratio (CC50/EC50): < 30
[3]
  activity at 5.6 µM: 14 ± 0.29%

## COc1cc(C2c3cc4c(cc3C(O)C3COC(=O)C23)OCO4)cc(OC)c1O (stereo not drawn) [4′-demethyl-epipodophyllotoxin]
[6]
  CC50: > 5000 nM
[2]
  Selective Ratio (CC50/EC50): >1.5

## C[C@@H]1O[C@@H](O[C@H]2CC[C@]3(C=O)[C@H]4CC[C@]5(C)[C@@H](C6=CC(=O)OC6)CC[C@]5(O)[C@@H]4CC[C@]3(O)C2)[C@H](O)[C@H](O)[C@H]1O [Convallatoxin]
[4]
  US11 protein level in infected cells: lower levels of US11
[4]; convallatoxin 5-50nM (all concentrations)
  US11 expression: blocked the expression of US11 at all concentrations
[7]; followed 9 days, ganciclovir 12μM
  YFP fluorescence (% infection vs DMSO): significant decrease in fluorescence
[7]; plaque assay of supernatants
  decrease in virus titer compared to ganciclovir treatment: ~10 fold
[8]
  viability at 19 h, 10 nM: ~80%
[9]; 5nM, added at 0hpi, by 100hpi
  fluorescent expression relative to DMSO-treated cells: approximately half
[9]; MRC5, MOI 0.5, 5, 10 or 50nM added simultaneously with virus (0hpi)
  number of YFP+ cells compared to DMSO: reduced the number of YFP+ cells in a dose-dependent manner
[9]; MRC5, MOI 0.5, treatment of infected cells at 36hpi
  number of YFP+ cells: significant decrease of YFP+ cells
[1]
  CC50 at 19 h: > 5000 nM
  viability at 19 h, 5 µM: 100%
[2]
  selectivity ratio: > 454
[3]
  activity at 5.6 µM: 27.8 ± 0.87%
[10]
  EC50: 0.1 nM
[11]
  effect on cell viability: no detectable effect
[12]
  viability at 120 h, 0.01 µM: 79%
  viability at 120 h, 0.05 µM: 61%
  viability at 168 h, 0.01 µM: 91%
  viability at 168 h, 0.05 µM: 82%

## Cc1c2oc3c(C)ccc(C(=O)N[C@@H]4C(=O)N[C@H](C(C)C)C(=O)N5CCC[C@H]5C(=O)N(C)CC(=O)N(C)[C@@H](C(C)C)C(=O)O[C@@H]4C)c3nc-2c(C(=O)N[C@@H]2C(=O)N[C@H](C(C)C)C(=O)N3CCC[C@H]3C(=O)N(C)CC(=O)N(C)[C@@H](C(C)C)C(=O)O[C@@H]2C)c(N)c1=O [Actinomycin D] (I: T[dV]P[Sar][NMeV] / II: T[dV]P[Sar][NMeV]; ester I:1-I:C, II:1-II:C; linker I:N-II:N via Actinocin(9to1))
[3]
  activity at 5.6 µM: 5.8 ± 0.11%

## C[C@@H]1O[C@@H](O[C@H]2C[C@@H](O)[C@]3(CO)[C@H]4[C@H](O)C[C@]5(C)[C@@H](C6=CC(=O)OC6)CC[C@]5(O)[C@@H]4CC[C@]3(O)C2)[C@H](O)[C@H](O)[C@H]1O [ouabain]
[3]
  reduction of YFP intensity: ≤ 70%

## CC[C@]1(O)C[C@@H]2CN(CCc3c([nH]c4ccccc34)[C@@](C(=O)OC)(c3cc4c(cc3OC)N(C)[C@H]3[C@@](O)(C(=O)OC)[C@H](OC(C)=O)[C@]5(CC)C=CCN6CC[C@]43[C@@H]65)C2)C1 [Vinblastine sulfate]
[3]
  activity at 5.6 µM: 24.2 ± 0.48%

## COc1cc([C@@H]2c3cc4c(c(O)c3C[C@H]3COC(=O)[C@@H]32)OCO4)cc(OC)c1OC [β-peltatin]
[3]
  activity at 5.6 µM: 20.5 ± 0.41%

## COc1ccc(C[C@H]2NC[C@H](O)[C@H]2OC(C)=O)cc1 [Anisomycin]
[2]; MOI 3, 1 h pretreatment, 0-5μM, 18 hpi
  EC50: 170 nM

## COc1cc([C@@H]2c3cc4c(cc3[C@H](O)[C@H]3COC(=O)[C@H]23)OCO4)cc(OC)c1OC [Podofilox]
[4]
  US11 protein level in infected cells: lower levels of US11
[1]; MRC5 cells
  CC50 at 19 h: > 5000 nM
[2]
  selectivity ratio: > 192
[3]
  activity at 5.6 µM: 14.5 ± 0.31%

— PMC4324837 (Antiviral research, 2014)
